Results as given in ChEMBL document CHEMBL1123837, “1-Amino-substituted 4-methyl-5H-pyrido[3',4':4,5]pyrrolo[3,2-c]pyridines: a new class of antineoplastic agents” (J Med Chem, 1987).
Active and inactive are the calls of the source. The rule behind the calls is not given here.

How the values were obtained:
Calf thymus DNA = experiment: Binding affinity for DNA by ethidium bromide displacement assay; format: nucleic-acid assay; settings: Bos taurus
Summary of the method: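 Competitive ethidium bromide displacement with calf thymus DNA at 10 µg/mL in 20 mM Na phosphate buffer, 0.1 M NaCl, 1 mM EDTA, pH 7.4. The apparent DNA affinity constant is given in 10^6 M^-1 ± standard deviation, from 6 values across two independent experiments.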

L1210 = experiment: (§1) In vitro cytotoxicity against L1210 cells was determined after 48 hours of incubation; format: functional, Mus musculus; settings: read-out: ID50 (the source's name)
Summary of the method: (§2)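 Exponentially growing L1210 cells were cultured in RPMI 1640 with 2 mM glutamine, penicillin/streptomycin and 10% fetal calf serum, under 5% CO2 at 37 °C. Drugs dissolved in distilled water were added to cells at 0.8 × 10^5 cells/mL for 48 h, then cells were counted. ID50 was estimated by regression of dose-response data, as the mean of two values from two independent experiments.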

Mus musculus [1] = experiment: In vivo antitumor activity was determined against P388 leukemia cells expressed as treated/control at the dose of 50 mg/kg;T = toxic at this dose; format: organism-based; set-up: dose 50 mg/kg
Summary of the method: (§3)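 Following NCI protocols, 10^6 viable P388 leukemia cells were inoculated ip on day 0 into male or female CDF1 hybrid mice, 10 per test group. Compounds in distilled water were given ip (0.1 mL/10 g body weight) at various doses on days 1–5. T/C = median survival day of treated / median survival day of negative controls × 100.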

Mus musculus [2] = experiment: In vivo antitumor activity was determined against P388 leukemia cells expressed as treated/control at the dose of (5-20)mg/kg; IA = Inactive; format: functional, organism-based; summary of the method: as §3
Mus musculus [3] = experiment: In vivo antitumor activity was determined against P388 leukemia cells expressed as treated/control at the dosage of 10 mg/kg; format: functional; summary of the method: as §3
Mus musculus [4] = experiment: In vivo antitumor activity was determined against P388 leukemia cells expressed as treated/control at the dosage of 20 mg/kg; format: functional; summary of the method: as §3
Mus musculus [5] = experiment: In vivo antitumor activity was determined against P388 leukemia cells expressed as treated/control at the dosage of 40 mg/kg; format: functional; summary of the method: as §3
Mus musculus [6] = experiment: In vivo antitumor activity was determined against P388 leukemia cells expressed as treated/control at the dose of 80 mg/kg;T = toxic at this dose; format: organism-based; set-up: dose 80 mg/kg; summary of the method: as §3
Mus musculus [7] = experiment: In vivo antitumor activity was determined against P388 leukemia cells expressed as treated/control at the dose of (2.5-40)mg/kg; IA = Inactive; format: functional, organism-based; summary of the method: as §3
Mus musculus [8] = experiment: In vivo antitumor activity was determined against P388 leukemia cells expressed as treated/control at the dose of (0.30-60)mg/kg; IA = Inactive; format: functional, organism-based; summary of the method: as §3
Mus musculus [9] = experiment: In vivo antitumor activity was determined against P388 leukemia cells expressed as treated/control at the dose of (5-60)mg/kg; IA = Inactive; format: functional, organism-based; summary of the method: as §3
[10] = as §1; format: cell-based; settings: mouse, read-out: ID50; summary of the method: as §2
Mus musculus [11] = experiment: In vivo antitumor activity was determined against P388 leukemia cells expressed as treated/control at the dose of 40 mg/kg; T = toxic at this dose; format: organism-based; set-up: dose 40 mg/kg; summary of the method: as §3
Mus musculus [12] = experiment: In vivo antitumor activity was determined against P388 leukemia cells expressed as treated/control at the dose of (2.5-20)mg/kg; IA = Inactive; format: functional, organism-based; summary of the method: as §3
Mus musculus [13] = experiment: In vivo antitumor activity was determined against P388 leukemia cells expressed as treated/control at the dose of (2.5-40)mg/kg(nontoxic at highest dose tested.); IA = Inactive; format: functional, organism-based; summary of the method: as §3
Mus musculus [14] = experiment: In vivo antitumor activity was determined against P388 leukemia cells expressed as treated/control at the dose of (80)mg/kg;T = toxic at this dose; format: functional, organism-based; summary of the method: as §3
Mus musculus [15] = experiment: In vivo antitumor activity was determined against P388 leukemia cells expressed as treated/control at the dose of (1.25-40)mg/kg; IA = Inactive; format: functional, organism-based; summary of the method: as §3
Mus musculus [16] = experiment: In vivo antitumor activity was determined against P388 leukemia cells expressed as treated/control at yhe dose of 2.5-40 mg/kg; IA = Inactive; format: functional, organism-based; summary of the method: as §3

With `CCN(CC)CCCCNc1[nH]cc(C)c2nc3ccncc3c1-2` the K aff (Calf thymus DNA) was 30000 M⁻¹, the IC50 (L1210; Mus musculus, L1210, 48 h) was 12 µM and the T/C (Mus musculus [1]) was “Toxic”. The T/C (Mus musculus [2]) was “inactive”.
`CCN(CC)CCCNc1ncc(C)c2[nH]c3ccncc3c12` gave an IC50 (L1210) of 0.34 µM, a T/C (Mus musculus [3]) of 135 and a T/C (Mus musculus [4]) of 148. For the same compound, the T/C (Mus musculus [5]) was 155.
With `CCNCCCNc1[nH]cc(C)c2nc3ccncc3c1-2` the K aff (Calf thymus DNA) was 25000 M⁻¹, the IC50 (L1210; Mus musculus, L1210, 48 h) was 17.4 µM and the T/C (Mus musculus [6]) was “Toxic”. For the same compound, the T/C (Mus musculus [7]) was “inactive”.
In the case of `CCN(CC)CCCN(C)c1[nH]cc(C)c2nc3ccncc3c1-2`, the K aff (Calf thymus DNA) is reported as 6000 M⁻¹, the IC50 (L1210; Mus musculus, L1210, 48 h) is reported as 224 µM and the T/C (Mus musculus [8]) is reported as “inactive”.
In the case of `CN(C)CCCNc1nccc2c1c1cnccc1n2C`, the K aff (Calf thymus DNA) is reported as 20000 M⁻¹, the IC50 (L1210; Mus musculus, L1210, 48 h) is reported as 1.2 µM and the T/C (Mus musculus [9]) is reported as “inactive”.
In the case of `CCN(CC)CCCNc1[nH]ccc2nc3ccncc3c1-2`, the K aff (Calf thymus DNA) is reported as 15000 M⁻¹, the CC50 at 48 h [10] is reported as 46 µM and the T/C (Mus musculus [11]) is reported as “Toxic”. For the same compound, the T/C (Mus musculus [12]) was “inactive”.
In the case of `Cc1cnc(NCCCN2CCOCC2)c2c3cnccc3n(C)c12`, the K aff (Calf thymus DNA) is reported as 30000 M⁻¹, the IC50 (L1210; Mus musculus, L1210, 48 h) is reported as 5.3 µM and the T/C (Mus musculus [13]) is reported as “inactive”.
In the case of `CCN(CC)CCCN(C)c1ncc(C)c2c1c1cnccc1n2C`, the K aff (Calf thymus DNA) is reported as 3000 M⁻¹, the IC50 (L1210; Mus musculus, L1210, 48 h) is reported as 52 µM and the T/C (Mus musculus [14]) is reported as “Toxic”. The T/C (Mus musculus [15]) was “inactive”.
With `Cc1cnc(NCCCN2CCCC2)c2c3cnccc3n(C)c12` the K aff (Calf thymus DNA) was 0.06, the IC50 (L1210; Mus musculus, L1210, 48 h) was 1.6 µM and the T/C (Mus musculus [16]) was “inactive”.
For `Cc1c[nH]c(NCCCN2CCOCC2)c2c3cnccc3nc1-2`, the K aff (Calf thymus DNA) was 20000 M⁻¹, the IC50 (L1210; Mus musculus, L1210, 48 h) was 19.2 µM and the T/C (Mus musculus [15]) was “inactive”.
